Assay results from the array DNA melting data of Ke et al. (doi:10.1101/2024.01.08.574731).

Columns and labels:
[1] = folding enthalpy; higher = less favourable; fluorescence melt of hairpins on a sequencing array, two-state fit; details: sodium 0.088 M
How it was run: (§1)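 Two-state fits, bootstrapped, provided melting temperature and folding enthalpy from Cy3 fluorescence normalised to pre-quench Cy3 and to control constructs. Library hairpins with annealed Cy3 and quencher oligos were imaged on a sequenced MiSeq flow cell in 50 mM Na-HEPES pH 8.0, 25 mM NaCl, at 2.5 °C intervals up to 60 °C. Four replicates were combined with inverse-variance weighting. A 9.35 °C upward shift was applied to fitted temperatures to match UV melts.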

[2] = melting temperature; fluorescence melt of hairpins on a sequencing array, two-state fit, raised by 9.35 °C to match UV melts; details: sodium 0.088 M
How it was run: as §1

Sequence | folding enthalpy [1] [kcal/mol] | Tm [2] [°C]
GATCTAGGTATAGATC ((((((....)))))) | -34.7 | 47.5
GATCTAGGTCTAGATC ((((((....)))))) | -37.1 | 46.2
GATCTAGTCCTAGATC ((((((....)))))) | -31.9 | 47.4
GATCTAGTCTAGATC ((((((...)))))) | -34.2 | 41.1
GATCTAGTTCTAGATC ((((((....)))))) | -34.8 | 46.6
GATCTATACCTAGATC ((((((....)))))) | -34.7 | 43.2
GATCTATACTTAGATC ((((((....)))))) | -46.9 | 45.6
GATCTATAGTAGATC ((((((...)))))) | -22.4 | 38.6
GATCTATATCTAGATC ((((((....)))))) | -27.6 | 36.2
GATCTATCATTAGATC ((((((....)))))) | -28.2 | 42.1
GATCTATCTCTAGATC ((((((....)))))) | -28.3 | 39.6
GATCTATCTGTAGATC ((((((....)))))) | -33.9 | 42.9
GATCTATGACTAGATC ((((((....)))))) | -26.7 | 37.1
GATCTATGCCTAGATC ((((((....)))))) | -33.3 | 41
GATCTATGTATAGATC ((((((....)))))) | -36.9 | 48.2
GATCTATTGATAGATC ((((((....)))))) | -28.8 | 44.7
GATCTCAAATGAGATC ((((((....)))))) | -37.8 | 50
GATCTCAACGGAGATC ((((((....)))))) | -35 | 52.3

Sequence | folding enthalpy [1] [kcal/mol] | Tm [2] [°C]
GATCTCAAGGAGATC ((((((...)))))) | -37.4 | 54.2
GATCTCAATGAGATC ((((((...)))))) | -35.9 | 50.6
GATCTCAATGGAGATC ((((((....)))))) | -40.6 | 51.5
GATCTCACACGAGATC ((((((....)))))) | -41.5 | 52.4
GATCTCACCCGAGATC ((((((....)))))) | -39.5 | 53.1
GATCTCACCTGAGATC ((((((....)))))) | -44.1 | 53.5
GATCTCAGAAGAGATC ((((((....)))))) | -33.5 | 50.6
GATCTCAGCAGAGATC ((((((....)))))) | -31.9 | 58.2
GATCTCAGGAGAGATC ((((((....)))))) | -34.7 | 50.8
GATCTCAGGCGAGATC ((((((....)))))) | -27.7 | 51.5
GATCTCAGGGAGATC ((((((...)))))) | -29.5 | 54.5
GATCTCAGGGGAGATC ((((((....)))))) | -34.4 | 52.5
GATCTCATAGGAGATC ((((((....)))))) | -38.1 | 51.2
GATCTCATCGAGATC ((((((...)))))) | -36.1 | 55.8
GATCTCATCTGAGATC ((((((....)))))) | -39.9 | 53.6
GATCTCATGCGAGATC ((((((....)))))) | -48.3 | 52.1
GATCTCATTCGAGATC ((((((....)))))) | -39.4 | 53.5
GATCTCATTTGAGATC ((((((....)))))) | -37.4 | 55.5
